Active and inactive are the calls of the source. The rule behind the calls is not given here.
Legend:
Cytochrome P450 2C9 = Cytochrome P450 2C9 (Homo sapiens, UniProt P11712); assay: Activity at CYP2C9; assay type: ADME
[1] = Tmax in human at 100 mg, po BID administered on day 1 followed by 2-day wash out period after which dosing continued up to day 11 measured on day 4; assay type: ADME, organism-based; settings: in vivo
Outline: (§1)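 Double-blind, placebo-controlled, randomized multiple oral dose study in healthy male volunteers (cohorts of eight; six active, two placebo). Dose given on day 1, then a two-day washout, then dosing days 4–11; for the QD arm, subjects were titrated over days 1–4. Venous plasma sampled predose and 0.5, 1, 1.5, 2, 4, 6, 8, 10, 12 h postdose on days 1, 4 and 11. Tmax reported as median (min–max).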

[2] = Tmax in human at 100 mg, po BID administered on day 1 followed by 2-day wash out period after which dosing continued up to day 11 measured on day 11; assay type: ADME, organism-based; settings: in vivo; outline: as §1
[3] = Cmax in human at 150 mg, po TID administered on day 1 followed by 2-days wash out period after which dosing continued up to day 11 measured on day 4; assay type: ADME, organism-based; set-up: dose 150 mg, route oral; settings: in vivo
Outline: (§2)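 Healthy male volunteers took part in a double-blind, randomized, placebo-controlled dose-escalation study, with cohorts of 8 (6 on drug, 2 on placebo). Each subject got an oral dose on day 1, then a 2-day washout, then dosing on days 4–11. The 200 mg qd group was titrated over days 1–4. Venous plasma was sampled predose and 0.5–12 h postdose on days 1, 4 and 11, and predose on days 5–10 for troughs.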

Homo sapiens [4] = assay: Antidyslipidemic activity in dyslipidemia patient assessed as decrease in free fatty acid level at 150 mg administered TID during four week study; assay type: functional, organism-based
Mus musculus = assay: Toxicity in C57/Bl6 mouse assessed as increase in cutaneous blood flow in ear at 100 mg/kg, ip after 5 mins relative to vehicle treated control by laser doppler flowmetry; assay type: organism-based; set-up: dose 100 mg/kg, route intraperitoneal; settings: in vivo
Outline: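 Male C57/Bl6 mice (8–10 weeks, ~25 g) anesthetized with Nembutal ip (80 mg/10 mL/kg). Ear perfusion recorded by laser Doppler imaging: 3 min baseline, then vehicle (PBS, 40% HPBCD or 0.5% methylcellulose) or compound given ip at 5 mL/kg through a preinserted syringe, with readings for ~15 min. Expressed as % change of perfusion over baseline.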

Homo sapiens [5] = assay: Antidyslipedic activity in human assessed as decrease in free fatty acid level at 50 to 200 mg, po administered as a single dose measured after 1 to 2 hrs relative to placebo control; assay type: functional; set-up: scale not given: the % may be the effect or the level left
[6] = Tmax in human at 150 mg, po TID administered on day 1 followed by 2-days wash out period after which dosing continued up to day 11 measured on day 4; assay type: ADME, organism-based; settings: in vivo; outline: as §1
[7] = Tmax in human at 150 mg, po BID administered on day 1 followed by 2-day wash out period after which dosing continued up to day 11 measured on day 1; assay type: ADME, organism-based; settings: in vivo; outline: as §1
[8] = Cmax in human at 50 mg, po BID administered on day 1 followed by 2-day wash out period after which dosing continued up to day 11 measured on day 4; assay type: ADME, organism-based; set-up: dose 50 mg, route oral; settings: in vivo; outline: as §2
[9] = Apparent half life in human at 50 mg, po BID administered on day 1 followed by 2-day wash out period after which dosing continued up to day 11 measured on day 11; assay type: ADME, organism-based; settings: in vivo, read-out: t1/2(app) (converted)
Outline: (§3)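 Double-blind, placebo-controlled, randomized dose-escalation study in healthy male volunteers, six cohorts of eight (six active, two placebo). Oral dose on day 1, two-day washout, then dosing days 4–11; the 200 mg qd cohort was titrated over days 1–4. Venous blood taken predose and at 0.5–12 h on days 1, 4 and 11; plasma drug measured. τ 12 h (bid), 24 h (qd), 8 h (tid), 6 h (qid).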

[10] = Terminal half life in rhesus monkey; assay type: ADME, organism-based, Macaca mulatta; settings: in vivo, read-out: beta t1/2 (converted)
[11] = Tmax in human at 175 mg, po QID administered on day 1 followed by 2-days wash out period after which dosing continued up to day 11 measured on day 11; assay type: ADME, organism-based; settings: in vivo; outline: as §1
Homo sapiens [12] = assay: Toxicity in human assessed as occurrence of flushing at 10 to >10 mg administered as single dose; assay type: organism-based; settings: in vivo
Outline: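 Healthy volunteers scored subject-reported flushing with a flushing symptoms questionnaire after single oral doses and during repeat divided daily dosing.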

[13] = Apparent half life in human at 150 mg, po TID administered on day 1 followed by 2-day wash out period after which dosing continued up to day 11 measured on day 11; assay type: ADME, organism-based; settings: in vivo, read-out: t1/2(app) (converted); outline: as §3
Canis familiaris = assay: Dose normalized Cmax in po dosed dog; assay type: ADME, organism-based, Canis lupus familiaris; settings: in vivo
Rhesus monkey = assay: Dose normalized AUC in po dosed rhesus monkey; assay type: ADME, organism-based, Macaca mulatta; settings: in vivo
[14] = Cmax in human at 50 mg, po BID administered on day 1 followed by 2-day wash out period after which dosing continued up to day 11 measured on day 11; assay type: ADME, organism-based; set-up: dose 50 mg, route oral; settings: in vivo; outline: as §2
[15] = Oral bioavailability in dog; assay type: ADME, organism-based, Canis lupus familiaris; settings: in vivo
[16] = Tmax in human at 150 mg, po TID administered on day 1 followed by 2-days wash out period after which dosing continued up to day 11 measured on day 1; assay type: ADME, organism-based; settings: in vivo; outline: as §1
[17] = Cmin in human at 100 mg, po BID administered on day 1 followed by 2-day wash out period after which dosing continued up to day 11 measured on day 4 at 12 hrs; assay type: ADME, organism-based; settings: in vivo, read-out: Cmin; outline: as §2
Homo sapiens [18] = assay: Antidyslipidemic activity in human assessed as decrease in free fatty acid level 50 to 150 mg, po BID administered on day 1 followed by 2-days wash out period after which dosing continued up to day 11 measured on day 4 and 11; assay type: functional, organism-based
Outline: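 Healthy male volunteers in a randomized, double-blind, placebo-controlled multiple-dose study, six active and two placebo subjects per cohort. Oral dosing on day 1, two-day washout, then days 4–11, with titration over days 1–4 for the qd arm.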

[19] = Tmax in human at 150 mg, po BID administered on day 1 followed by 2-day wash out period after which dosing continued up to day 11 measured on day 11; assay type: ADME, organism-based; settings: in vivo; outline: as §1
[20] = Cmin in human at 50 mg, po BID administered on day 1 followed by 2-day wash out period after which dosing continued up to day 11 measured on day 4 at 12 hrs; assay type: ADME, organism-based; settings: in vivo, read-out: Cmin; outline: as §2
[21] = Cmin in human at titreated dose from day 1 to 4 followed by 200 mg, po QD administered up to day 11 measured on day 4 at 12 hrs; assay type: ADME, organism-based; settings: in vivo, read-out: Cmin; outline: as §2
Rattus norvegicus [22] = assay: Antidyslipedic activity in fasted Sprague-Dawley rat assessed as decrease in free fatty acid level at 0.01 to 100 mg/kg, po by NEFA C-free fatty acid assay; assay type: functional; set-up: scale not given: the % may be the effect or the level left; settings: dose mg/kg 0.01-100
Outline: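 Male Sprague-Dawley rats fasted, compound by oral gavage, serial plasma sampling after dosing for free fatty acids over a time course; vehicle-dosed control group.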

Rattus norvegicus [23] = assay: Dose normalized Cmax in Sprague-Dawley rat at 10 mg/kg, po; assay type: ADME, organism-based; set-up: dose 10 mg/kg, route oral; settings: in vivo
Outline: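 Male Sprague-Dawley rats were dosed at 10 mg/kg po or 2 mg/kg iv in 80% PEG400/20% phosphate-buffered saline, fasted overnight before the oral dose. Jugular blood was sampled serially from 0.25 to 21 h over 24 h, and heparinized plasma was prepared. Drug was assayed by HPLC/MS/MS (quantitation range 1–2000 ng/mL).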

[24] = Oral bioavailability in mouse; assay type: ADME, organism-based; settings: in vivo
[25] = AUC (0 to 12 hrs) in human at 50 mg, po BID administered on day 1 followed by 2-day wash out period after which dosing continued up to day 11 measured on day 1; assay type: ADME, organism-based; set-up: dose 50 mg, time < 12 hr, route oral; settings: plasma; outline: as §3

Cytochrome P450 2C9, sequence (P11712 whole entry): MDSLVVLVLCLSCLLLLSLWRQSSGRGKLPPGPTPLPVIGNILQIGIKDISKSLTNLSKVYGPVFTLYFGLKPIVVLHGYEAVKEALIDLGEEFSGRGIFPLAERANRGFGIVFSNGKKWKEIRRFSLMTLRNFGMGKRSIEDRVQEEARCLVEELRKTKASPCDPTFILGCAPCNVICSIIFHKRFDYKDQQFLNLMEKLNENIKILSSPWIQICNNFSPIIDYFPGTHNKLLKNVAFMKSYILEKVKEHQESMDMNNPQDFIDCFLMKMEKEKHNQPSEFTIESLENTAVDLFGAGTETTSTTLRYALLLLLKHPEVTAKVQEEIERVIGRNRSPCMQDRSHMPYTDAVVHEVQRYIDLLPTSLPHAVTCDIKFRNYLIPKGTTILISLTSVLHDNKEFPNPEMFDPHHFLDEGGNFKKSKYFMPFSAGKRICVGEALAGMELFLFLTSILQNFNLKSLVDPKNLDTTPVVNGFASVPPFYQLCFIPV

O=C(O)c1n[nH]c2c1C[C@H]1C[C@@H]21
Activity (Cytochrome P450 2C9): Not Active | Tmax [1]: 1 h | Tmax [2]: 0.5 h | Cmax [3]: 52.6 nM | Activity (Homo sapiens [4]): Active | Activity (Mus musculus): 30% | Activity (Homo sapiens [5]): 90% | Tmax [6]: 0.5 h | Tmax [7]: 1.25 h | Cmax [8]: 12.3 nM | half-life [9]: 1.9 h | half-life [10]: 1.1 h | Tmax [11]: 0.75 h | Activity (Homo sapiens [12]): Toxic | half-life [13]: 11 h | Cmax/dose (Canis familiaris): 17.5 µM·kg/mg | AUC/dose (Rhesus monkey): 8.5 µM·kg·h/mg | Cmax [14]: 16.2 nM | bioavailability [15]: 100% | Tmax [16]: 0.5 h | concentration at 12 h [17]: 0.083 nM | Activity (Homo sapiens [18]): Active | Tmax [19]: 1 h | concentration at 12 h [20]: 0.023 nM | concentration at 12 h [21]: 0.244 nM | Activity (Rattus norvegicus [22]): 90% | Cmax/dose (Rattus norvegicus [23]): 3.7 µM·kg/mg | bioavailability [24]: 40% | AUC at 12 h [25]: 0.0294 µM·h
